# In ChEMBL document CHEMBL3297654, “Synthesis, antimicrobial and cytotoxic activities, and structure-activity relationships of gypsogenin derivatives against human cancer cells” (Eur J Med Chem, 2014):
# The source made the active and inactive calls. No cut-off for these calls is given here.
# Key:
# HL-60 [1] = experiment: Antiproliferative activity against human HL60 cells after 24 and 72 hrs by MTT assay; format: functional, cell-based
# In short: (§1)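 ATCC human cell lines are kept in RPMI, DMEM or McCoy's 5A with 10–15% heat-inactivated FCS at 37 °C and 5% CO2. They are seeded at 1×10^4–1×10^5 cells/mL in 48-well plates and exposed to 0.5, 10, 20 or 40 µM. Viability is read by MTT (590 nm) at 24 and 72 h. Growth is expressed relative to untreated cells and IC50 is fitted, in triplicate.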
# HT-29 [2] = experiment: Antiproliferative activity against human HT-29 cells after 24 and 72 hrs by MTT assay; format: functional, cell-based; in short: as §1
# Caco-2 [3] = experiment: Antiproliferative activity against human Caco2 cells after 24 and 72 hrs by MTT assay; format: functional, cell-based; in short: as §1
# [4] = Antiproliferative activity against human Saos2 cells after 24 and 72 hrs by MTT assay; format: functional, cell-based; conditions: SAOS-2; in short: as §1
# MCF7 [5] = experiment: Antiproliferative activity against human MCF7 cells after 24 and 72 hrs by MTT assay; format: functional, cell-based; in short: as §1
# HeLa [6] = experiment: Antiproliferative activity against human HeLa cells after 24 and 72 hrs by MTT assay; format: functional, cell-based; in short: as §1
# HL-60 [7] = experiment: Induction of apoptosis in human HL60 cells at 0.5 uM after 48 hrs by Hoechst 33258/propidium iodide staining based phase contrast microscopic analysis; format: functional
# In short: (§2)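 Cells in 48-well plates treated with 0.5, 10, 20 or 40 µM for 24 and 48 h. Values are read at 48 h, 20 µM for test agents and 0.5 µM for controls. Staining is Hoechst 33258/propidium iodide double staining with fluorescence microscopy. Blue nuclei are viable or early-to-mid apoptotic, and pink nuclei are late apoptotic or necrotic. Apoptosis and necrosis are scored from chromatin condensation as % of cells. Cells are grown at 37 °C in 5% CO2 in RPMI, DMEM or McCoy's 5A with 10–15% heat-inactivated FCS.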
# HT-29 [8] = experiment: Induction of apoptosis in human HT-29 cells at 0.5 uM after 48 hrs by Hoechst 33258/propidium iodide staining based phase contrast microscopic analysis; format: functional; in short: as §2
# Caco-2 [9] = experiment: Induction of apoptosis in human Caco2 cells at 0.5 uM after 48 hrs by Hoechst 33258/propidium iodide staining based phase contrast microscopic analysis; format: functional; in short: as §2
# SAOS-2 [10] = experiment: Induction of apoptosis in human Saos2 cells at 0.5 uM after 48 hrs by Hoechst 33258/propidium iodide staining based phase contrast microscopic analysis; format: functional; in short: as §2
# MCF7 [11] = experiment: Induction of apoptosis in human MCF7 cells at 0.5 uM after 48 hrs by Hoechst 33258/propidium iodide staining based phase contrast microscopic analysis; format: functional; in short: as §2
# HeLa [12] = experiment: Induction of apoptosis in human HeLa cells at 0.5 uM after 48 hrs by Hoechst 33258/propidium iodide staining based phase contrast microscopic analysis; format: functional; in short: as §2
# HL-60 [13] = experiment: Induction of necrosis in human HL60 cells at 0.5 uM after 48 hrs by Hoechst 33258/propidium iodide staining based phase contrast microscopic analysis; format: functional; in short: as §2
# HT-29 [14] = experiment: Induction of necrosis in human HT-29 cells at 0.5 uM after 48 hrs by Hoechst 33258/propidium iodide staining based phase contrast microscopic analysis; format: functional; in short: as §2
# Caco-2 [15] = experiment: Induction of necrosis in human Caco2 cells at 0.5 uM after 48 hrs by Hoechst 33258/propidium iodide staining based phase contrast microscopic analysis; format: functional; in short: as §2
# SAOS-2 [16] = experiment: Induction of necrosis in human Saos2 cells at 0.5 uM after 48 hrs by Hoechst 33258/propidium iodide staining based phase contrast microscopic analysis; format: functional; in short: as §2
# MCF7 [17] = experiment: Induction of necrosis in human MCF7 cells at 0.5 uM after 48 hrs by Hoechst 33258/propidium iodide staining based phase contrast microscopic analysis; format: functional; in short: as §2
# HeLa [18] = experiment: Induction of necrosis in human HeLa cells at 0.5 uM after 48 hrs by Hoechst 33258/propidium iodide staining based phase contrast microscopic analysis; format: functional; in short: as §2
# Micrococcus luteus [19] = experiment: Antimicrobial activity against Micrococcus luteus ATCC 9341 assessed as zone of inhibition at 15 mg for 24 hrs at 30 degC by disk diffusion test; format: functional; conditions: ATCC 9341, 24 h, read-out: DIZ
# Enterococcus faecalis [20] = experiment: Antimicrobial activity against Enterococcus faecalis ATCC 29212 assessed as zone of inhibition at 15 mg for 24 hrs at 37 degC by disk diffusion test; format: functional, organism-based
# Bacillus subtilis [21] = experiment: Antimicrobial activity against Bacillus subtilis ATCC 6633 assessed as zone of inhibition at 15 mgby disk diffusion test; format: functional
# Escherichia coli = experiment: Antimicrobial activity against Escherichia coli ATCC 25922 assessed as zone of inhibition at 10 mg for 24 hrs at 37 degC by disk diffusion test; format: functional, organism-based
# Salmonella typhimurium = experiment: Antimicrobial activity against Salmonella typhimurium ATCC 14028 assessed as zone of inhibition at 10 mg for 24 hrs at 37 degC by disk diffusion test; format: functional; conditions: Salmonella enterica subsp. enterica serovar Typhimurium
# Micrococcus luteus [22] = experiment: Antimicrobial activity against Micrococcus luteus ATCC 9341 assessed as zone of inhibition at 10 mg for 24 hrs at 30 degC by disk diffusion test; format: functional
# Staphylococcus aureus = experiment: Antimicrobial activity against Staphylococcus aureus ATCC 25923 assessed as zone of inhibition at 10 mg for 24 hrs at 37 degC by disk diffusion test; format: functional
# [23] = system: Staphylococcus epidermidis; experiment: Antimicrobial activity against Staphylococcus epidermidis ATCC 12228 assessed as zone of inhibition at 10 mg for 24 hrs at 37 degC by disk diffusion test; format: functional
# Klebsiella pneumoniae = experiment: Antimicrobial activity against Klebsiella pneumoniae ATCC 13882 assessed as zone of inhibition at 10 mg for 24 hrs at 37 degC by disk diffusion test; format: functional, organism-based
# In short: (§3)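 Agar well diffusion following NCCLS disc susceptibility guidance. Compounds were held as 1000 µg/mL stocks in DMSO. Broth cultures (18–24 h) were adjusted to 0.5 McFarland (1×10^8 cells/mL) and spread on Mueller Hinton agar. A 6 mm well was cut and filled with 30 µL compound. Plates were incubated 24 h at 37 °C, and the inhibition zone diameter was measured in mm.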
# Pseudomonas aeruginosa = experiment: Antimicrobial activity against Pseudomonas aeruginosa ATCC 35032 assessed as zone of inhibition at 10 mg for 24 hrs at 37 degC by disk diffusion test; format: functional, organism-based; in short: as §3
# Proteus vulgaris = experiment: Antimicrobial activity against Proteus vulgaris ATCC 33420 assessed as zone of inhibition at 10 mg by disk diffusion test; format: functional, organism-based
# Enterococcus faecalis [24] = experiment: Antimicrobial activity against Enterococcus faecalis ATCC 29212 assessed as zone of inhibition at 10 mg for 24 hrs at 37 degC by disk diffusion test; format: functional; in short: as §3
# Bacillus cereus = experiment: Antimicrobial activity against Bacillus cereus ATCC 11778 assessed as zone of inhibition at 10 mg for 24 hrs at 30 degC by disk diffusion test; format: functional, organism-based
# In short: (§4)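 Well diffusion on Mueller Hinton agar per NCCLS disc susceptibility tests. DMSO stocks were 1000 µg/mL. Bacterial broth cultures (18–24 h) were adjusted to 0.5 McFarland, about 1×10^8 cells/mL. A 6 mm well received 30 µL compound. Incubation was 24 h at 30 °C, and zone diameters were read in mm. B. thuringiensis was a fecal clinical isolate grown in nutrient broth.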
# Bacillus subtilis [25] = experiment: Antimicrobial activity against Bacillus subtilis ATCC 6633 assessed as zone of inhibition at 10 mg by disk diffusion test; format: functional, organism-based
# Bacillus thuringiensis = experiment: Antimicrobial activity against Bacillus thuringiensis assessed as zone of inhibition at 10 mg for 24 hrs at 30 degC by disk diffusion test; format: functional, organism-based; in short: as §4
# Cyberlindnera jadinii = experiment: Antimicrobial activity against Candida utilis ATCC 9950 assessed as zone of inhibition at 100 mg for 24 hrs at 30 degC by disk diffusion test; format: functional, organism-based
# In short: (§5)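 Yeast well-diffusion assay on Mueller Hinton agar following NCCLS disc susceptibility procedure. Compound stocks were 1000 µg/mL in DMSO. Yeast broth cultures (18–24 h) were adjusted to 0.5 McFarland, about 1×10^6 cells/mL. A 6 mm well was loaded with 30 µL compound. Plates were incubated at 30 °C for 24 h, and inhibition zones were measured in mm. C. glabrata and C. tropicalis were precultured in malt extract broth.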
# Candida tropicalis = experiment: Antimicrobial activity against Candida tropicalis assessed as zone of inhibition at 100 mg for 24 hrs at 30 degC by disk diffusion test; format: functional, organism-based; in short: as §5
# Nakaseomyces glabratus = experiment: Antimicrobial activity against Candida glabrata assessed as zone of inhibition at 100 mg for 24 hrs at 30 degC by disk diffusion test; format: functional, organism-based; in short: as §5
# Saccharomyces cerevisiae = experiment: Antimicrobial activity against Saccharomyces cerevisiae ATCC 9763 assessed as zone of inhibition at 100 mg for 24 hrs at 30 degC by disk diffusion test; format: functional, organism-based; in short: as §5
compound,measurement,setting,value
CC(=O)O[C@H]1C(=O)[C@@]2(C)[C@H]([C@H](OC(=O)c3ccccc3)[C@]3(O)C[C@H](OC(=O)[C@H](O)[C@@H](NC(=O)c4ccccc4)c4ccccc4)C(C)=C1C3(C)C)[C@]1(OC(C)=O)CO[C@@H]1C[C@@H]2O [PACLITAXEL],IC50,HL-60 [1],320 nM
same,IC50,HT-29 [2],290 nM
same,IC50,Caco-2 [3],310 nM
same,IC50,[4],350 nM
same,IC50,MCF7 [5],330 nM
same,IC50,HeLa [6],290 nM
same,Activity,HL-60 [7],53%
same,Activity,HT-29 [8],52%
same,Activity,Caco-2 [9],52%
same,Activity,SAOS-2 [10],42%
same,Activity,MCF7 [11],50%
same,Activity,HeLa [12],44%
same,Activity,HL-60 [13],0%
same,Activity,HT-29 [14],2%
same,Activity,Caco-2 [15],2%
same,Activity,SAOS-2 [16],1%
same,Activity,MCF7 [17],1%
same,Activity,HeLa [18],2%
CC[C@H]1OC(=O)[C@H](C)[C@@H](O[C@H]2C[C@@](C)(OC)[C@@H](O)[C@H](C)O2)[C@H](C)[C@@H](O[C@@H]2O[C@H](C)C[C@H](N(C)C)[C@H]2O)[C@](C)(O)C[C@@H](C)C(=O)[C@H](C)[C@@H](O)[C@]1(C)O [ERYTHROMYCIN],zone of inhibition at 15000 µg/disc,Micrococcus luteus [19],30 mm
same,diameter of the inhibition zone (DIZ),Enterococcus faecalis [20],inactive
same,diameter of the inhibition zone (DIZ),Bacillus subtilis [21],25 mm
GENTAMICIN,inhibition zone (IZ),Escherichia coli,21 mm
same,inhibition zone (IZ),Salmonella typhimurium,16 mm
same,inhibition zone (IZ),Micrococcus luteus [22],15 mm
same,inhibition zone (IZ),Staphylococcus aureus,20 mm
same,inhibition zone (IZ),[23],17 mm
same,inhibition zone (IZ),Klebsiella pneumoniae,19 mm
same,inhibition zone (IZ),Pseudomonas aeruginosa,20 mm
same,inhibition zone (IZ),Proteus vulgaris,24 mm
same,inhibition zone (IZ),Enterococcus faecalis [24],11 mm
same,inhibition zone (IZ),Bacillus cereus,24 mm
same,inhibition zone (IZ),Bacillus subtilis [25],20 mm
same,inhibition zone (IZ),Bacillus thuringiensis,21 mm
NYSTATIN,inhibition zone (IZ),Cyberlindnera jadinii,21 mm
same,inhibition zone (IZ),Candida tropicalis,15 mm
same,inhibition zone (IZ),Nakaseomyces glabratus,16 mm
same,inhibition zone (IZ),Saccharomyces cerevisiae,15 mm
